Measured values published in ChEMBL document CHEMBL3734708, “Synthesis, cytotoxicity and antiviral evaluation of new series of imidazo[4,5-g]quinoline and pyrido[2,3-g]quinoxalinone derivatives” (Eur J Med Chem, 2015).

What was measured:
[1] = Cytotoxicity against MDBK cells assessed as reduction in cell viability after 72 hrs by MTT assay; type: cell-based, Bos taurus; settings: cattle
Method in brief: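 MDBK cells seeded at 6 × 10^5 cells/mL in MEM-E with L-glutamine, 1 mM sodium pyruvate, kanamycin and 10% horse serum. Mock-infected cultures held with serial compound dilutions at 37 °C, 5% CO2. MTT viability read after 72 h. 50% cytotoxic concentration from linear regression as % of untreated controls. Three independent determinations.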

Yellow fever virus = assay: Antiviral activity against YFV 17-D vaccine (Stamaril Pasteur J07B01) infected in BHK21 cells assessed as protection against virus-induced cytopathic effect after 3 or 4 days by MTT assay; type: functional, organism-based; settings: BHK-21
Method in brief: (§1)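 BHK-21 (YFV, Reo-1) or MDBK (BVDV) cells seeded at 5 × 10^4 or 3 × 10^4 cells/well and grown overnight to confluence. Monolayers infected at m.o.i. 0.01 in maintenance medium (MEM-Earle, 0.5% inactivated FBS). Serial compound dilutions added 2 h after infection; 37 °C for 3-4 days. Viability read by MTT. EC50 by linear regression versus untreated controls; mean of three determinations.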

[2] = Cytotoxicity against human MT4 cells assessed as reduction in cell proliferation after 96 hrs by MTT assay; type: cell-based
Method in brief: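 MT-4 cells in exponential growth seeded at 1 × 10^5 cells/mL in RPMI-1640 with 10% FBS and penicillin/streptomycin. Cultured with serial compound dilutions at 37 °C, 5% CO2. MTT viability after 96 h. CC50 by linear regression against untreated controls. Mean of three independent determinations.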

[3] = system: Human immunodeficiency virus 1; assay: Antiviral activity against HIV-1 3B infected in human MT4 cells assessed as protection against virus-induced cytopathic effect after 4 days by MTT assay; type: functional, organism-based; settings: Human immunodeficiency virus 1, 3B, MT4, 96 h
Method in brief: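 MT-4 cells (1 × 10^4/well in RPMI) with or without serial compound dilutions, infected with HIV-1 at 100 CCID50 (m.o.i. 0.01). After 4 days at 37 °C, protection from cytopathogenicity read by MTT. EC50 by linear regression versus untreated controls; mean of three independent determinations.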

[4] = system: Bovine viral diarrhea virus 1; assay: Antiviral activity against BVDV NADL ATCC VR-534 infected in MDBK cells assessed as protection against virus-induced cytopathic effect after 3 or 4 days by MTT assay; type: functional, organism-based; settings: Bovine viral diarrhea virus isolates and strains, NADL ATCC VR-534, MDBK; method in brief: as §1
[5] = Cytotoxicity against BHK21 cells assessed as reduction in cell viability after 72 hrs by MTT assay; type: cell-based, Mesocricetus auratus, BHK-21; settings: hamster
Method in brief: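 BHK cells seeded at 1 × 10^6 cells/mL in MEM-E with L-glutamine, 1 mM sodium pyruvate, kanamycin and 10% FBS. Mock-infected cells exposed to serial dilutions of compound at 37 °C, 5% CO2, run in parallel with the antiviral assays. Viability by MTT at 72 h. CC50 by linear regression vs untreated controls. Mean of three independent determinations.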

[6] = system: Respiratory syncytial virus; assay: Antiviral activity against RSVA2 ATCC VR-1540 infected in african green monkey Vero-76 cells after 5 days by plaque reduction assay; type: functional, organism-based; settings: human respiratory syncytial virus, A2 ATCC VR-1540, Vero 76, 120 h
[7] = system: Human poliovirus 1 strain Sabin; assay: Antiviral activity against Human poliovirus 1 strain Sabin 1 virus infected in african green monkey Vero-76 cells after 2 days by plaque reduction assay; type: functional, organism-based; settings: Enterovirus C, 1, Vero 76, 48 h
Coxsackievirus B5 = assay: Antiviral activity against CVB-5 virus Faulkner ATCC VR-185 infected in african green monkey Vero-76 cells after 3 days by plaque reduction assay; type: functional, organism-based; settings: Enterovirus B, Faulkner ATCC VR-185, Vero 76, 72 h
Human alphaherpesvirus 1 = assay: Antiviral activity against HSV-1 KOS ATCC VR- 1493 infected in african green monkey Vero-76 cells after 3 days by plaque reduction assay; type: functional, organism-based; settings: Human alphaherpesvirus 1, KOS ATCC VR1493, Vero 76, 72 h
Vaccinia virus = assay: Antiviral activity against VV Elstree ATCC VR-1549 infected in african green monkey Vero-76 cells after 3 days by plaque reduction assay; type: functional, organism-based; settings: Orthopoxvirus vaccinia, Elstree ATCC VR-1549, Vero 76, 72 h
[8] = system: Vesicular stomatitis virus; assay: Antiviral activity against VSV Indiana ATCC VR-158 infected in african green monkey Vero-76 cells after 2 days by plaque reduction assay; type: functional, organism-based; settings: Indiana ATCC VR-158, Vero 76, 48 h
[9] = Cytotoxicity against african green monkey Vero 76 cells assessed as reduction in cell viability after 48 to 96 hrs by MTT assay; type: cell-based; settings: chlorocebus sabaeus
Method in brief: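 Vero-76 cells plated at 4 × 10^5 cells/mL in D-MEM with L-glutamine, kanamycin and 10% FBS. Incubated with serial dilutions of test compounds at 37 °C, 5% CO2 for 48-96 h. Viability by MTT. CC50 by linear regression relative to untreated cells. Mean of three independent runs.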

[10] = system: Mammalian orthoreovirus 1; assay: Antiviral activity against Reovirus 1 ATCC VR- 214 infected in BHK21 cells assessed as protection against virus-induced cytopathic effect after 3 or 4 days by MTT assay; type: functional, cell-based; settings: Mammalian orthoreovirus 1, ATCC VR- 214, BHK-21; method in brief: as §1

SMILES	CC50 at 72 h [1]	EC50 (Yellow fever virus)	CC50 at 96 h [2]	EC50 [3]	EC50 [4]	CC50 at 72 h [5]	EC50 [6]	EC50 [7]	EC50 (Coxsackievirus B5)	EC50 (Human alphaherpesvirus 1)	EC50 (Vaccinia virus)	EC50 [8]	CC50 [9]	EC50 [10]
O=c1c(Cc2ccccc2)nc2cc3cccnc3c(Cl)c2n1C1CCCCC1	> 100 µM	> 20 µM	34 µM	> 34 µM	5 µM	20 µM	> 20 µM	> 20 µM	> 20 µM	> 20 µM	> 20 µM	> 20 µM	20 µM	> 20 µM
O=c1c(-c2ccccc2)nc2c(Cl)c3ncccc3cc2n1Cc1ccc([N+](=O)[O-])cc1	> 100 µM	> 100 µM	> 100 µM	> 100 µM	> 100 µM	> 100 µM	> 100 µM	> 100 µM	> 100 µM	> 100 µM	> 100 µM	> 100 µM	> 100 µM	> 100 µM
c1csc(-c2nc3cc4cccnc4cc3n2C2CCCCC2)c1	> 100 µM	> 45 µM	18 µM	> 18 µM	65 µM	45 µM	> 15 µM	> 15 µM	> 15 µM	> 15 µM	> 15 µM	> 15 µM	15 µM	> 45 µM
CCCn1c(-c2ccccc2)nc2cc3cccnc3cc21	> 100 µM	> 100 µM	62 µM	> 62 µM	> 100 µM	> 100 µM	> 90 µM	> 90 µM	13 µM	> 90 µM	> 90 µM	> 90 µM	90 µM	> 100 µM
c1ccc(Cc2nc3cc4cccnc4cc3n2CC2CCCCC2)cc1	> 100 µM	> 71 µM	10 µM	> 10 µM	10 µM	71 µM	> 25 µM	> 25 µM	> 25 µM	> 25 µM	> 25 µM	> 25 µM	25 µM	> 71 µM
CCn1c(=O)c(-c2ccccc2)nc2c(Cl)c3ncccc3cc21	> 100 µM	> 100 µM	> 100 µM	> 100 µM	> 100 µM	> 100 µM	> 60 µM	> 60 µM	> 60 µM	> 60 µM	> 60 µM	> 60 µM	60 µM	> 100 µM
CCCn1c(=O)c(-c2ccccc2)nc2cc3cccnc3c(Cl)c21	40 µM	> 100 µM	40 µM	> 40 µM	33 µM	> 100 µM	> 50 µM	> 50 µM	7 µM	> 50 µM	> 50 µM	> 50 µM	50 µM	> 100 µM
O=c1c(-c2ccccc2)nc2c(Cl)c3ncccc3cc2n1Cc1ccccc1	> 100 µM	> 100 µM	88 µM	> 88 µM	46 µM	> 100 µM	> 90 µM	> 90 µM	> 90 µM	> 100 µM	> 90 µM	> 90 µM	90 µM	> 100 µM
C[C@@]1(O)[C@H](O)[C@@H](CO)O[C@H]1n1cnc2c(=O)[nH]c(N)nc21 [2'-B-METHYL-GUANOSINE]	> 100 µM	> 100 µM				1.1 µM								1.9 µM
O=[N+]([O-])c1ccc(COc2nc3cc4cccnc4c(Cl)c3nc2-c2ccccc2)cc1	> 100 µM	> 100 µM	> 100 µM	> 100 µM	> 100 µM	> 100 µM	> 100 µM	> 100 µM	> 100 µM	> 100 µM	> 100 µM	> 100 µM	> 100 µM	> 100 µM
COc1nc2cc3cccnc3c(Cl)c2nc1Cc1ccccc1	> 100 µM	> 100 µM	> 100 µM	> 100 µM	6 µM	> 100 µM	> 100 µM	> 100 µM	> 100 µM	> 100 µM	> 100 µM	> 100 µM	> 100 µM	> 100 µM
Nc1ccn(C[C@@H](CO)OCP(=O)(O)O)c(=O)n1 [CIDOFOVIR]									> 100 µM		19 µM			
Nc1nc2c(ncn2COCCO)c(=O)[nH]1 [ACYCLOVIR]									> 100 µM					
C#C[C@@]1(O)[C@H](O)[C@@H](CO)O[C@H]1n1ccc(N)nc1=O [2'-ETHYNYL-D-CYTIDINE]							23 µM	27 µM	> 100 µM					
O=c1cnn([C@@H]2O[C@H](CO)[C@@H](O)[C@H]2O)c(=O)[nH]1 [6-AZAURIDINE]									≥ 12.5 µM			1.2 µM		
C[C@@]1(O)[C@H](O)[C@@H](CO)O[C@H]1n1ccc(N)nc1=O													16 µM	> 100 µM
